Activity calls are given as the source filed them. No cut-off for these calls is given here.

Assay [1] concerns Rattus norvegicus. The experiment in a line: Antihyperlipidemic activity in Charles-Foster rat assessed as reversal of triton-induced increase in plasma phospholipid level at 100 mg/kg, po after 18 hrs relative to control. It counts as functional. The method, boiled down: (§1)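 Male adult Charles Foster rats (200-225 g), 6 per group; triton WR-1339 400 mg/kg i.p. plus oral test agent in 0.2% gum acacia suspension, given together, diet withdrawn. After 18 h, retro-orbital EDTA blood was centrifuged 2500 g, 4 °C, 10 min; plasma was diluted 1:3 in saline and TC, PL and TG were assayed enzymatically (mg/dl). Mean ± SD; Student's t-test.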

Assay [2] has as its system Rattus norvegicus. The experiment in a line: Antihyperlipidemic activity in Charles-Foster rat assessed as reversal of triton-induced increase in plasma total cholesterol level at 100 mg/kg, po after 18 hrs relative to triton-treated control. It counts as functional. Put shortly: as §1
The test system of assay [3] is Rattus norvegicus. Briefly: Antihyperlipidemic activity in Charles-Foster rat assessed as reversal of triton-induced increase in plasma total cholesterol level at 100 mg/kg, po after 18 hrs relative to control. It counts as functional. Put shortly:
as §1

A short description of assay [4]: Antioxidant activity assessed as inhibition of microsomal lipid peroxidation at 200 ug/mL by spectrophotometric analysis relative to control. It counts as functional.
A short description of assay [5]: Antioxidant activity assessed as inhibition of hydroxyl radical generation at 200 ug/mL after 90 mins by spectrophotometric analysis relative to control. It counts as functional. Put shortly: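 Hydroxyl radicals were generated non-enzymically from deoxyribose (2.8 mM), FeSO4 (2 mM), sodium ascorbate (2.0 mM) and H2O2 (2.8 mM) in KH2PO4 buffer pH 7.4, 2.5 mL final, with or without agent at 200 µg/ml, for 90 min at 37 °C. MDA was read spectrophotometrically by the thiobarbituric acid method against reference samples and reagent blanks.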

Assay [6] is described as follows: Antioxidant activity assessed as inhibition of superoxide anion generation at 200 ug/mL after 30 mins by NBT reduction assay relative to control. It counts as functional. The method, boiled down:
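Superoxide was generated by xanthine, xanthine oxidase (0.04 U) and nitroblue tetrazolium in 100 mM phosphate buffer pH 8.2, with or without agent at 200 µg/ml, for 30 min at 37 °C. Stopped with glacial acetic acid; formazan read at 560 nm, and % inhibition derived using ε 7.2 × 10³ M⁻¹cm⁻¹.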

Assay [7] has as its system Rattus norvegicus. Briefly: Antihyperlipidemic activity in triton-induced Charles-Foster rat assessed as increase in plasma lecithin cholesterol acyltransferase activity at 100 mg/kg, po after 18 hrs by colorimetric assay. It counts as functional, organism-based. Further details: dose 100 mg/kg.
The subject of assay [8] is Rattus norvegicus. Briefly: Antihyperlipidemic activity in Charles-Foster rat assessed as reversal of triton-induced decrease in HDL level at 100 mg/kg, po after 18 hrs. It counts as functional, organism-based. The arrangement: dose 100 mg/kg. Put shortly: (§2)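 Triton WR-1339 (400 mg/kg i.p.) hyperlipidemic male Charles Foster rats dosed 100 mg/kg p.o. for 18 h, 6/group. Serum was fractionated into VLDL, LDL and HDL by polyanionic precipitation and lipoprotein cholesterol measured. Mean ± SD; Student's t-test against triton group.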

In assay [9] the test system is Rattus norvegicus. The experiment in a line: Antihyperlipidemic activity in Charles-Foster rat assessed as reversal of triton-induced increase in LDL level at 100 mg/kg, po after 18 hrs. It counts as functional, organism-based. Further details: dose 100 mg/kg. Put shortly:
as §2

Assay [10] has as its system Rattus norvegicus. The experiment in a line: Antihyperlipidemic activity in Charles-Foster rat assessed as reversal of triton-induced increase in VLDL level at 100 mg/kg, po after 18 hrs. It counts as functional, organism-based. The arrangement: dose 100 mg/kg. The method, boiled down:
as §2

Assay [11] deals with Rattus norvegicus. The experiment in a line: Antihyperlipidemic activity in po dosed Charles-Foster rat assessed as reversal of triton-induced increase in plasma triglyceride level after 18 hrs. It counts as functional, organism-based. Put shortly:
as §1

Assay [12] deals with Rattus norvegicus. Briefly: Antihyperlipidemic activity in po dosed Charles-Foster rat assessed as reversal of triton-induced increase in plasma phospholipid level after 18 hrs. It counts as functional, organism-based. Put shortly:
as §1

For assay [13], the system named is Rattus norvegicus. Briefly: Antihyperlipidemic activity in po dosed Charles-Foster rat assessed as reversal of triton-induced increase in plasma total cholesterol level after 18 hrs. It counts as functional, organism-based. The method, boiled down: as §1
The test system of assay [14] is Rattus norvegicus. The experiment in a line: Antihyperlipidemic activity in Charles-Foster rat assessed as reversal of triton-induced increase in plasma triglyceride level at 150 mg/kg, po after 18 hrs relative to triton-treated control. It counts as functional. Put shortly:
(§3)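 Dose-response in triton WR-1339 (400 mg/kg i.p.) hyperlipidemic male Charles Foster rats given oral agent at 50, 100 or 150 mg/kg in gum acacia suspension for 18 h, 6 rats/group. Plasma TC, PL and TG were measured enzymatically. Pooled data as mean ± SD; triton versus triton-plus-agent groups compared by t-test.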

The subject of assay [15] is Rattus norvegicus. The experiment in a line: Antihyperlipidemic activity in Charles-Foster rat assessed as reversal of triton-induced increase in plasma triglyceride level at 50 mg/kg, po after 18 hrs relative to triton-treated control. It counts as functional. The method, boiled down: as §3
Assay [16] relates to Rattus norvegicus. The experiment in a line: Antihyperlipidemic activity in Charles-Foster rat assessed as reversal of triton-induced increase in plasma phospholipid level at 150 mg/kg, po after 18 hrs relative to triton-treated control. It counts as functional. The method, boiled down:
as §3

The test system of assay [17] is Rattus norvegicus. Briefly: Antihyperlipidemic activity in Charles-Foster rat assessed as reversal of triton-induced increase in plasma phospholipid level at 50 mg/kg, po after 18 hrs relative to triton-treated control. It counts as functional. The method, boiled down:
as §3

Assay [18] deals with Rattus norvegicus. The experiment in a line: Antihyperlipidemic activity in Charles-Foster rat assessed as reversal of triton-induced increase in plasma total cholesterol level at 150 mg/kg, po after 18 hrs relative to triton-treated control. It counts as functional. The method, boiled down:
as §3

In assay [19] the test system is Rattus norvegicus. Briefly: Antihyperlipidemic activity in Charles-Foster rat assessed as reversal of triton-induced increase in plasma total cholesterol level at 50 mg/kg, po after 18 hrs relative to triton-treated control. It counts as functional. Put shortly: as §3
Assay [20] deals with Rattus norvegicus. Briefly: Antihyperlipidemic activity in Charles-Foster rat assessed as post heparin lipolytic activity at 100 mg/kg, po after 18 hrs by spectrophotometric analysis relative to triton-treated control. It counts as functional. The method, boiled down: (§4)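 Male adult Charles Foster rats (200-225 g), 6 per group. Triton WR-1339 400 mg/kg i.p.; test agent 100 mg/kg p.o. as gum acacia (0.2% w/v) suspension in water, given simultaneously, diet withdrawn; vehicle to control and triton groups. At 18 h under thiopentone (50 mg/kg), retro-orbital blood collected into EDTA and plasma separated. Post-heparin lipolytic activity read spectrophotometrically as nmol free fatty acid/h/ml plasma; mean ± SD; Student's t-test.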

Assay [21] concerns Rattus norvegicus. The experiment in a line: Antihyperlipidemic activity in Charles-Foster rat assessed as post heparin lipolytic activity at 100 mg/kg, po after 18 hrs by spectrophotometric analysis relative to control. It counts as functional. The method, boiled down: as §4
In assay [22] the test system is Rattus norvegicus. Briefly: Antihyperlipidemic activity in Charles-Foster rat assessed as reversal of triton-induced increase in plasma triglyceride level at 100 mg/kg, po after 18 hrs relative to triton-treated control. It counts as functional. The method, boiled down:
as §1

The subject of assay [23] is Rattus norvegicus. Briefly: Antihyperlipidemic activity in Charles-Foster rat assessed as reversal of triton-induced increase in plasma triglyceride level at 100 mg/kg, po after 18 hrs relative to control. It counts as functional. The method, boiled down: as §1
Assay [24] has as its system Rattus norvegicus. Briefly: Antihyperlipidemic activity in Charles-Foster rat assessed as reversal of triton-induced increase in plasma phospholipid level at 100 mg/kg, po after 18 hrs relative to triton-treated control. It counts as functional. The method, boiled down:
as §1

As for `CCc1cc(C(c2c[nH]c3ccc(OC)cc23)c2c[nH]c3ccc(OC)cc23)cc2cc(C(=O)c3ccc(OC)cc3)oc12`, the Activity was 146.88 mg/dL in the assay with Rattus norvegicus [1]; -28% with Rattus norvegicus [2]; 132.63 mg/dL in the assay with Rattus norvegicus [3]; “Dose-dependent effect” in the assay on Rattus norvegicus [11]; “Dose-dependent effect” with Rattus norvegicus [12]; “Dose-dependent effect” in the assay on Rattus norvegicus [13]. In addition, the Activity with Rattus norvegicus [14] is reported as -30%; in the assay on Rattus norvegicus [15], -20%; with Rattus norvegicus [16], -29%; in the assay with Rattus norvegicus [17], -20%; in the assay with Rattus norvegicus [18], -29%; with Rattus norvegicus [19] it was -22%. Also, the Activity with Rattus norvegicus [20] is 18%; in the assay with Rattus norvegicus [21], 15.58 nmol/h/mL; in the assay on Rattus norvegicus [22], -28%; with Rattus norvegicus [23] it was 155.59 mg/dL; in the assay with Rattus norvegicus [24], -29%. The inhibition in [4] stood at 32%; in assay [5], 27%; in [6] it was 31%. The result in the assay with Rattus norvegicus [7], with Rattus norvegicus [8], with Rattus norvegicus [9] and with Rattus norvegicus [10] was Active.
For the compound `CCCc1cc(C(c2c[nH]c3ccc(OC)cc23)c2c[nH]c3ccc(OC)cc23)cc2cc(C(=O)c3ccc(OC)cc3)oc12`, the Activity was 159.29 mg/dL with Rattus norvegicus [1]; -24% in the assay on Rattus norvegicus [2]; 139.99 mg/dL in the assay on Rattus norvegicus [3]; -24% in the assay on Rattus norvegicus [14]; -16% in the assay on Rattus norvegicus [15]; -26% in the assay on Rattus norvegicus [16]. Besides, the Activity in the assay with Rattus norvegicus [17] was -18%; with Rattus norvegicus [18], -24%; in the assay with Rattus norvegicus [19] it was -17%; with Rattus norvegicus [20] it was 16%; in the assay on Rattus norvegicus [21], 15.32 nmol/h/mL; with Rattus norvegicus [22], -23%. Also, the Activity in the assay with Rattus norvegicus [23] is 166.4 mg/dL; with Rattus norvegicus [24] it was -23%. For the same compound, the outcome in the assay with Rattus norvegicus [7], in the assay on Rattus norvegicus [8], with Rattus norvegicus [9] and in the assay on Rattus norvegicus [10] was Active.
For `COc1ccc(C(=O)c2cc3cc(C(c4c[nH]c5ccc(OC)cc45)c4c[nH]c5ccc(OC)cc45)cc(C(C)(C)C)c3o2)cc1`, the Activity is 159.29 mg/dL in the assay with Rattus norvegicus [1]; -24% with Rattus norvegicus [2]; 139.99 mg/dL with Rattus norvegicus [3]; -24% in the assay on Rattus norvegicus [14]; -21% with Rattus norvegicus [15]; -23% in the assay with Rattus norvegicus [16]. Also, the Activity with Rattus norvegicus [17] is -20%; in the assay on Rattus norvegicus [18] it was -27%; in the assay on Rattus norvegicus [19] it was -20%; in the assay with Rattus norvegicus [20], 17%; in the assay on Rattus norvegicus [21] it was 15.45 nmol/h/mL; in the assay with Rattus norvegicus [22], -23%. Moreover, the values for the Activity with Rattus norvegicus [23] and in the assay on Rattus norvegicus [24] were 166.4 mg/dL and -23%, respectively. For the same compound, the outcome in the assay with Rattus norvegicus [7], in the assay with Rattus norvegicus [8], with Rattus norvegicus [9] and in the assay on Rattus norvegicus [10] was Active.
For the compound `Oc1ncnc2[nH]ncc12`, the inhibition in assay [6] is 51%.
`COc1ccc(C(=O)c2cc3cc(C(c4c[nH]c5ccc(OC)cc45)c4c[nH]c5ccc(OC)cc45)cc(C)c3o2)cc1`: the Activity in the assay on Rattus norvegicus [1] was 159.29 mg/dL; in the assay on Rattus norvegicus [2], -23%; in the assay with Rattus norvegicus [3], 141.84 mg/dL; with Rattus norvegicus [14], -25%; in the assay with Rattus norvegicus [15], -16%; with Rattus norvegicus [16], -24%. In addition, the Activity in the assay on Rattus norvegicus [17] is -17%; with Rattus norvegicus [18] it was -25%; in the assay on Rattus norvegicus [19] it was -15%; in the assay with Rattus norvegicus [20] it was 16%; in the assay on Rattus norvegicus [21], 15.32 nmol/h/mL; in the assay on Rattus norvegicus [22] it was -24%. Moreover, the results for the Activity in the assay with Rattus norvegicus [23] and in the assay with Rattus norvegicus [24] were 164.24 mg/dL and -23%, respectively. In addition, the figures for the inhibition in assay [4], in [5] and in assay [6] were 31%, 30% and 33%, respectively. For the same compound, the outcome with Rattus norvegicus [7], with Rattus norvegicus [8], in the assay with Rattus norvegicus [9] and with Rattus norvegicus [10] was Active.

What is called inhibition is the drop in the measured response relative to a control, in per cent.

(Values after ChEMBL document CHEMBL2424556, “Hybrid benzofuran-bisindole derivatives: new prototypes with promising anti-hyperlipidemic activities” (2013).)
